An excerpt weighted towards active compounds, which were near 0.62% of everything screened.
AP ELISA ortho: orthogonal test for alternative complement pathway inhibitors; Human serum alternative complement pathway, LPS-coated ELISA, C3 deposition; tested in compound mixtures; inhibition, % at 5 µM; 62,000 compounds, 0.08% hits; AID 1235;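 active means inhibition above 30% in each of the two pooled mixtures holding the compound, so the lower value exceeds 30%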
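Test system: human serum complement alternative pathway, C3 deposition onto LPS / Medium: Mg2+-EGTA GVB++ buffer containing human serum at 1:15 dilution / Probe or stimulus: Plate-bound LPS / Times: 1 h at 37 °C / Signal: ELISA with HRP anti-human C3 antibody, TMB substrate, absorbance 450 nm / Measure: percent inhibition / Repeats: two pool placements per compound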
A340 absorber: compound absorbs light at 340 nm. 65,000 tested, under 10 active. fold change at 10 µM. compound absorbance at 340 nm, fold over control;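 active means at 10 µM dose, initial 340 nm absorbance at least 2 fold that of control wells; inactive means change under 2 fold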;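 further: initial absorbance extrapolated from kinetic A340 decline of NADH oxidation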
HePTP inh: inhibitors of human HePTP phosphatase. inhibition, % at 20 µM. 110,000 compounds, 0.64% hits. recombinant HePTP phosphatase activity, OD absorbance. AID 521; in the data active means inhibition above about 50%
Target sequence (P35236 whole entry, looked up): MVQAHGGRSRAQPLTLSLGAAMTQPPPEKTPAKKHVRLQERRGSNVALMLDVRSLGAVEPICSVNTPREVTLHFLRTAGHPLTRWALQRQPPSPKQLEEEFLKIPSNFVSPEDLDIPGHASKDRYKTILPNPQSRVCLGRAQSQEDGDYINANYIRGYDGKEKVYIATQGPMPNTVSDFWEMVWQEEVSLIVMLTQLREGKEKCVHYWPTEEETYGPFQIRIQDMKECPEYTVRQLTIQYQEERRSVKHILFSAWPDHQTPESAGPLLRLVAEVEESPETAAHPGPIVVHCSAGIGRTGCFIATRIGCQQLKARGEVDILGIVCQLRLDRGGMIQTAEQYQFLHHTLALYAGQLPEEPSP
Numbers stand for hits; 0 = inactive; - = no result shown; ! = not confirmed by another sample.

SMILES | AP ELISA ortho | A340 absorber | HePTP inh
Cc1cc(C)n(C(=O)c2c(C(=O)O)cccc2[N+](=O)[O-])n1 | - | - | 0
COc1ccc(NC(=O)COc2ccc(C(C)(C)c3ccccc3)cc2)c(OC)c1 | - | - | 102
Oc1c(Br)cc(/C=N/Nc2nnc3c(n2)[nH]c2ccccc23)c(Br)c1O | - | - | 89.2
COc1ccc(CN(C(=O)c2ccco2)C2CC(C)N(C)CC2C)cc1 (stereo unspecified) | 0 | 0 | 102.3!
CCOc1ccccc1NC(=O)COc1ccccc1Cl | - | - | 0
O=C1/C(=C\c2c(Cl)cccc2Cl)SC(=S)N1c1ccc(F)cc1 | - | - | 0
COc1ccc(C2=NOC(O)(C(F)(F)F)C2)cc1 (stereo unspecified) | - | - | 0
O=C(Nc1ccc(Sc2ccccc2[N+](=O)[O-])cc1)c1ccccc1 | - | - | 0
CCOC(=O)C1=C(O)/C(=C/c2cccc(Oc3ccccc3)c2)SC1=Nc1ccccc1 | - | - | 0
CNc1ccc([N+](=O)[O-])cc1N/C=C1\CCc2ccccc2C1=O | - | - | 103.6
Cc1ccccc1N=C1NC(=O)CS1 | 0 | 0 | 0
O=C1NC(=S)S/C1=C/c1ccc(OCc2cccc(C(=O)O)c2)cc1 | - | - | 0
CCOc1ccccc1/C=C1/C(=O)NC(=O)N(c2ccc(C)cc2)C1=O | - | - | 0
O=C1c2ccccc2C(=O)N1c1ccc(OCC(O)COC2CCCCC2)cc1 (stereo unspecified) | - | - | 0
COC(=O)C1=NN(C(=O)c2cccc([N+](=O)[O-])c2)C(O)(c2ccccc2)C1 (stereo unspecified) | - | - | 103.9
O=C(Cn1cc(/C=C2/C(=O)NC(=O)N(c3ccccc3F)C2=O)c2ccccc21)Nc1ccccc1 | - | - | 0
COc1ccc(N2C(=O)/C(=C/c3ccc(Br)o3)SC2=S)cc1 | - | - | 51.4
O=C(NCc1ccco1)c1cc(-c2ccccc2)nc2ccccc12 | - | - | 0
O=C(NC(NC(=S)Nc1ccc(Cl)c(Cl)c1)C(Cl)(Cl)Cl)c1cccc([N+](=O)[O-])c1 (stereo unspecified) | - | - | 103.7
O=C1CS/C(=N\N=C\c2cccc(Br)c2)N1 | - | - | 0
COc1ccc(NC(=O)COc2ccccc2)c(OC)c1 | 0 | 0 | 0
O=c1cc(C(F)(F)F)c2ccc(OCc3ccc(Cl)cc3)cc2o1 | - | - | 0
COc1ccc(N2C(=O)/C(=C/c3ccc(I)o3)SC2=S)cc1 | - | - | 0
CC(C)(C)c1cc(Br)ccc1OCC(=O)Nc1ccc2c(c1)OCCO2 | - | - | 0
Cc1ccc(-n2[nH]c(=O)c(/C=C3\C=Nc4ccccc43)c2O)cc1 | - | - | 94.1
SMILES | AP ELISA ortho | A340 absorber | HePTP inh
CCOc1ccc(C(=O)Nc2ccc3oc(-c4ccccc4F)nc3c2)cc1Cl | - | - | 0
COc1ccc(OCC(=O)NCCSCc2ccc(Cl)cc2)cc1 | - | - | 0
Cc1cccc(/C=N/NC(=O)C2COc3ccccc3O2)c1O (stereo unspecified) | - | - | 0
Cc1c(C#N)c(N)c(C(=O)c2ccc(Br)cc2)n1-c1ccc(Br)cc1 | - | - | 0
CCN(CC)C(=O)c1sc(NC(=O)c2cc(Cl)ccc2Cl)c(C#N)c1C | - | - | 103.6
Cc1ccc2[nH]c3nc(N/N=C/c4cc(Br)c(O)c(Br)c4)nnc3c2c1 | - | - | 0
CC(=O)Nc1ccc(NC(=S)NC(NC(=O)c2cccc([N+](=O)[O-])c2)C(Cl)(Cl)Cl)cc1 (stereo unspecified) | - | - | 0
CCOc1ccc(C(=O)N2CCN(c3ccccc3OC)CC2)cc1 | - | - | 0
O=C(N/N=C/c1ccc(/C=N/NC(=O)c2cccc(Cl)c2)cc1)c1cccc(Cl)c1 | - | - | 0
COC(=O)C1=C(C)NC(=O)CC1c1cc2c(cc1Br)OCO2 (stereo unspecified) | 0 | 0 | 0
O=C(Nc1cccc2ccccc12)c1cc(-c2ccco2)nc2ccccc12 | - | - | 102.0
Cc1onc(-c2ccccc2Cl)c1C(=O)N1CCN(c2ccccc2)CC1 | 0 | 0 | 0
COc1cc(C=O)ccc1OCCN1CCOCC1 | - | - | 102.7
COc1ccc(C(=O)N=Nc2c(O)n(CN(C)C)c3ccc(Br)cc23)cc1 | - | - | 86.8
O=C1C(=O)N(CCO)C(c2cccc([N+](=O)[O-])c2)/C1=C(\O)c1ccccc1 (stereo unspecified) | - | - | 0
Cc1cc(OCCCCCNCCO)cc(C)c1Cl | 0 | 0 | 0
CCOc1ccc(N2C(=O)S/C(=C\c3ccc(C)cc3)C2=O)cc1 | - | - | 0
Cc1ccc(-n2c(O)c(/C=C3\C=Nc4ccccc43)c(=O)[nH]c2=S)cc1 | - | - | 0
COC(=O)c1c(N)sc(C(=O)Nc2ccccc2OC)c1C | - | - | 65.8
Cc1cc(-c2ccccc2)c2nncn2n1 | 0 | 0 | 78.0!
O=C1/C(=C\Nc2cc(Cl)ccc2O)CCc2ccccc21 | - | - | 0
Cn1c2c(c(=O)n(C)c1=O)C(c1cc3c(cc1Br)OCO3)CC(=O)N2 (stereo unspecified) | 32 | 0 | 0
O=C(/C=C\c1ccco1)Oc1ccc(/C=N\NC(=O)c2cncc(Br)c2)cc1 | - | - | 57.5
CCCCOc1ccc(C(=O)N2c3ccccc3CC2C)cc1 (stereo unspecified) | - | - | 104
COc1ccc(C(=O)N2CCN(Cc3cccc(Cl)c3)CC2)cc1OC | - | - | 0
SMILES | AP ELISA ortho | A340 absorber | HePTP inh
COC(=O)C1=NN(C(=O)c2cccc(Br)c2)C(O)(c2ccccc2)C1 (stereo unspecified) | - | - | 0
Nc1ccc(C(=O)N2N=C3CCCCC3C2(O)C(F)(F)F)cc1 (stereo unspecified) | - | - | 0
CCOC(=O)c1c(NC(=S)Nc2ccc(OC)cc2)sc2c1CC(C)(C)OC2 | - | - | 0
O=C1N=c2ccccc2=C1c1sc(Nc2cccc(O)c2)nc1O | - | - | 0
O=C(NC(=S)NC1CCSC1=O)c1ccco1 (stereo unspecified) | - | - | 103
O=C(O/C(=C/c1nccn1Cc1ccccc1Cl)c1ccc(F)cc1)c1ccc(F)cc1 | - | - | 0
COc1ccc2ccccc2c1C(=O)/C=C/c1cccnc1 | - | - | 0
O=C(CCCN1C(=O)c2ccccc2C1=O)Nc1ccccc1C(=O)N1CCCCC1 | - | - | 77.5
NC(=O)C1=CC2([N+](=O)[O-])CN(Cc3ccccc3)CC([N+](=O)[O-])(C1)C2 (stereo unspecified) | - | - | 0
COC(=O)c1c(NC(=O)C2C3CCC(C3)C2C(=O)O)sc(C)c1-c1cc(C)ccc1C (stereo unspecified) | - | - | 0
Cc1ccccc1NC(=O)/C(=C\c1ccccc1Cl)NC(=O)c1ccccc1 | - | - | 0
CCOC(=O)CSc1nnc(-c2cccc(OC)c2)n1-c1ccccc1 | - | - | 93.8
O=S(=O)(Nc1nc2ccccc2nc1NCc1ccccc1)c1ccc(Cl)cc1 | - | - | 0
Cc1sc(NC(=O)c2cc(Cl)ccc2Cl)c(C#N)c1C | - | - | 103.0
Cc1sc(NC(=O)c2ccccc2C(=O)O)c(C#N)c1C | - | - | 0
N#CC(C#N)=NNc1ccccc1C(=O)O | - | - | 0
O=C(Nc1ccc(-c2nc3ccccc3[nH]2)cc1)c1cccc(Br)c1 | - | - | 102
Cc1onc(-c2ccccc2Cl)c1C(=O)N1CCN(c2ccccc2F)CC1 | - | - | 103.6
O=C(NCc1ccco1)c1cc(-c2ccco2)nc2ccccc12 | - | - | 103.3
COc1cccc(OC)c1C(=O)Nc1cc(Cl)c(Cl)cc1Cl | - | - | 0
COc1ccc2[nH]c(=O)c(CN(C(=O)c3ccco3)C3CCCCC3)cc2c1 | 0 | - | 0
O=C1N=c2ccccc2=C1c1sc(Nc2ccc(O)cc2)nc1O | - | - | 103.8
CN1C(=O)/C(=C2\SC(=S)N(C(CCC(=O)O)C(=O)O)C2=O)c2ccccc21 (stereo unspecified) | 0 | 0 | 0
O=C(CCCN1C(=O)c2ccccc2C1=O)Nc1ccccc1C(=O)N1CCCC1 | - | - | 0
CN1C(=O)/C(=C2/SC(=S)N(CCC(=O)O)C2=O)c2cc(Br)ccc21 | - | - | 103.6
COC(=O)CN(c1ccc(OC)cc1OC)S(=O)(=O)c1ccccc1 | - | - | 0
C=CCn1c2ccccc2c2nnc(SCC)nc21 | - | - | 0

From PubChem BioAssay
